Columns and labels:
Assay type in all cases: functional
OVCAR-4 [1] = test: Growth inhibition of human OVCAR-4 cells assessed as cell growth at 100 uM incubated for 48 hrs by sulforhodamine B assay relative to control; conditions: read-out: Activity
UACC-257 = test: Growth inhibition of human UACC-257 cells assessed as cell growth at 100 uM incubated for 48 hrs by sulforhodamine B assay relative to control; conditions: read-out: Activity
OVCAR-4 [2] = test: Growth inhibition of human OVCAR-4 cells incubated for 48 hrs by sulforhodamine B assay; conditions: for CC50: read-out: LC50 (the source's name)
In short: (§1)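 NCI DTP 60-line human tumour panel. Dose-response curves were run only for ligands active in the initial 10 µM screen. GI50 (concentration giving 50% of maximal inhibition of proliferation) and TGI (concentration giving total growth inhibition) were derived from these curves.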

OVCAR-4 [3] = test: Growth inhibition of human OVCAR-4 cells assessed as cell growth at 1 uM incubated for 48 hrs by sulforhodamine B assay relative to control; conditions: read-out: Activity
786-0 = test: Growth inhibition of human 786-0 cells assessed as cell growth at 1 uM incubated for 48 hrs by sulforhodamine B assay relative to control; conditions: read-out: Activity
In short: (§2)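 NCI Developmental Therapeutics Program NCI60 panel. Compounds that were active in the 10 µM one-dose screen went on to dose–response testing. Growth at each concentration is expressed relative to untreated control (100%). GI50 (concentration giving 50% of maximal inhibition of proliferation) and TGI (concentration giving total growth inhibition) were derived from the curves.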

SNB-75 = test: Growth inhibition of human SNB-75 cells assessed as cell growth at 0.01 uM incubated for 48 hrs by sulforhodamine B assay relative to control; conditions: read-out: Activity
SNB-19 = test: Growth inhibition of human SNB-19 cells assessed as cell growth at 0.01 uM incubated for 48 hrs by sulforhodamine B assay relative to control; conditions: read-out: Activity
CCRF-CEM = test: Growth inhibition of human CCRF-CEM cells assessed as cell growth at 0.1 uM incubated for 48 hrs by sulforhodamine B assay relative to control; conditions: read-out: Activity; in short: as §2
LOX IMVI = test: Growth inhibition of human LOX IMVI cells assessed as cell growth at 100 uM incubated for 48 hrs by sulforhodamine B assay relative to control; conditions: read-out: Activity
A498 [4] = test: Growth inhibition of human A498 cells incubated for 48 hrs by sulforhodamine B assay; conditions: for CC50: read-out: LC50 (the source's name); in short: as §2
NCI-H522 = test: Growth inhibition of human NCI-H522 cells assessed as cell growth at 0.1 uM incubated for 48 hrs by sulforhodamine B assay relative to control; conditions: read-out: Activity
NCI-H322M = test: Growth inhibition of human NCI-H322M cells incubated for 48 hrs by sulforhodamine B assay; conditions: for CC50: read-out: LC50 (the source's name)
In short: (§3)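 NCI60 panel at the NCI Developmental Therapeutics Program. Only compounds active in the 10 µM screen went to dose-response testing. GI50, the concentration giving 50% of maximal inhibition of proliferation, and TGI, the concentration giving total growth inhibition, were derived from the dose-response curves.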

SK-MEL-28 [5] = test: Growth inhibition of human SK-MEL-28 cells assessed as cell growth at 1 uM incubated for 48 hrs by sulforhodamine B assay relative to control; conditions: read-out: Activity
SF-268 = test: Growth inhibition of human SF-268 cells assessed as cell growth at 1 uM incubated for 48 hrs by sulforhodamine B assay relative to control; conditions: read-out: Activity
OVCAR-3 = test: Growth inhibition of human OVCAR-3 cells assessed as cell growth at 0.01 uM incubated for 48 hrs by sulforhodamine B assay relative to control; conditions: read-out: Activity
MDA-MB-231 [6] = test: Growth inhibition of human MDA-MB-231 cells assessed as cell growth at 1 uM incubated for 48 hrs by sulforhodamine B assay relative to control; conditions: read-out: Activity
SN12C = test: Growth inhibition of human SN12C cells assessed as cell growth at 100 uM incubated for 48 hrs by sulforhodamine B assay relative to control; conditions: read-out: Activity
OVCAR-5 = test: Growth inhibition of human OVCAR-5 cells assessed as cell growth at 0.01 uM incubated for 48 hrs by sulforhodamine B assay relative to control; conditions: read-out: Activity
HOP-92 = test: Growth inhibition of human HOP-92 cells incubated for 48 hrs by sulforhodamine B assay; in short: as §3
SR = test: Growth inhibition of human SR cells assessed as cell growth at 100 uM incubated for 48 hrs by sulforhodamine B assay relative to control; conditions: read-out: Activity
KM12 = test: Growth inhibition of human KM12 cells assessed as cell growth at 0.1 uM incubated for 48 hrs by sulforhodamine B assay relative to control; conditions: read-out: Activity
SK-MEL-28 [7] = test: Growth inhibition of human SK-MEL-28 cells incubated for 48 hrs by sulforhodamine B assay; in short: as §1
K562 = test: Growth inhibition of human K562 cells assessed as cell growth at 0.1 uM incubated for 48 hrs by sulforhodamine B assay relative to control; conditions: read-out: Activity
MDA-MB-231 [8] = test: Growth inhibition of human MDA-MB-231 cells assessed as cell growth at 0.01 uM incubated for 48 hrs by sulforhodamine B assay relative to control; conditions: read-out: Activity
HCC 2998 = test: Growth inhibition of human HCC 2998 cells assessed as cell growth at 100 uM incubated for 48 hrs by sulforhodamine B assay relative to control; conditions: read-out: Activity; in short: as §2
IGROV-1 = test: Growth inhibition of human IGROV-1 cells assessed as cell growth at 100 uM incubated for 48 hrs by sulforhodamine B assay relative to control; conditions: read-out: Activity
HT-29 [9] = test: Growth inhibition of human HT-29 cells assessed as cell growth at 100 uM incubated for 48 hrs by sulforhodamine B assay relative to control; conditions: read-out: Activity
A498 [10] = test: Growth inhibition of human A498 cells assessed as cell growth at 1 uM incubated for 48 hrs by sulforhodamine B assay relative to control; conditions: read-out: Activity; in short: as §2
SK-OV-3 = test: Growth inhibition of human SK-OV-3 cells incubated for 48 hrs by sulforhodamine B assay; conditions: for CC50: read-out: LC50 (the source's name); in short: as §1
SW-620 = test: Growth inhibition of human SW-620 cells assessed as cell growth at 1 uM incubated for 48 hrs by sulforhodamine B assay relative to control; conditions: read-out: Activity
M14 = test: Growth inhibition of human M14 cells assessed as cell growth at 0.01 uM incubated for 48 hrs by sulforhodamine B assay relative to control; conditions: read-out: Activity
OVCAR-8 = test: Growth inhibition of human OVCAR-8 cells assessed as cell growth at 100 uM incubated for 48 hrs by sulforhodamine B assay relative to control; conditions: read-out: Activity
HT-29 [11] = test: Growth inhibition of human HT-29 cells assessed as cell growth at 1 uM incubated for 48 hrs by sulforhodamine B assay relative to control; conditions: read-out: Activity
DU-145 = test: Growth inhibition of human DU-145 cells assessed as cell growth at 100 uM incubated for 48 hrs by sulforhodamine B assay relative to control; conditions: read-out: Activity; in short: as §2
SF-295 = test: Growth inhibition of human SF-295 cells assessed as cell growth at 1 uM incubated for 48 hrs by sulforhodamine B assay relative to control; conditions: read-out: Activity

Compound: Nc1c(C(=O)Nc2ccccc2)sc2nc3c(cc12)CN(Cc1ccccc1)CC3
- growth at 100 µM (OVCAR-4 [1]): -19%
- growth at 100 µM (UACC-257): 44%
- GI50 (OVCAR-4 [2]): 1.97 µM
- TGI (OVCAR-4 [2]): 23.1 µM
- CC50 (OVCAR-4 [2]): > 100 µM
- growth at 1 µM (OVCAR-4 [3]): 66%
- growth at 1 µM (786-0): 106%
- growth at 0.01 µM (SNB-75): 91%
- growth at 0.01 µM (SNB-19): 93%
- growth at 0.1 µM (CCRF-CEM): 96%
- growth at 100 µM (LOX IMVI): 20%
- GI50 (A498 [4]): 1.78 µM
- CC50 (A498 [4]): > 100 µM
- growth at 0.1 µM (NCI-H522): 87%
- GI50 (NCI-H322M): > 100 µM
- TGI (NCI-H322M): > 100 µM
- CC50 (NCI-H322M): > 100 µM
- growth at 1 µM (SK-MEL-28 [5]): 94%
- growth at 1 µM (SF-268): 85%
- growth at 0.01 µM (OVCAR-3): 98%
- growth at 1 µM (MDA-MB-231 [6]): 92%
- growth at 100 µM (SN12C): 47%
- growth at 0.01 µM (OVCAR-5): 99%
- GI50 (HOP-92): 2.48 µM
- LC50 (concentration killing 50% of the starting cells) (HOP-92): > 100 µM
- TGI (HOP-92): 20.4 µM
- growth at 100 µM (SR): 19%
- growth at 0.1 µM (KM12): 95%
- GI50 (SK-MEL-28 [7]): 23.2 µM
- LC50 (SK-MEL-28 [7]): > 100 µM
- TGI (SK-MEL-28 [7]): > 100 µM
- growth at 0.1 µM (K562): 99%
- growth at 0.01 µM (MDA-MB-231 [8]): 101%
- growth at 100 µM (HCC 2998): 47%
- growth at 100 µM (IGROV-1): 32%
- growth at 100 µM (HT-29 [9]): 8%
- growth at 1 µM (A498 [10]): 72%
- GI50 (SK-OV-3): 3.53 µM
- TGI (SK-OV-3): > 100 µM
- CC50 (SK-OV-3): > 100 µM
- growth at 1 µM (SW-620): 86%
- growth at 0.01 µM (M14): 98%
- growth at 100 µM (OVCAR-8): 18%
- growth at 1 µM (HT-29 [11]): 101%
- growth at 100 µM (DU-145): 16%
- growth at 1 µM (SF-295): 90%

Compound: Cc1cc(C)c(NC(=O)c2sc3nc4c(cc3c2N)CN(Cc2ccccc2)CC4)c(C)c1
- growth at 100 µM (OVCAR-4 [1]): 28%
- growth at 100 µM (UACC-257): 17%
- GI50 (OVCAR-4 [2]): 6.72 µM
- TGI (OVCAR-4 [2]): > 100 µM
- CC50 (OVCAR-4 [2]): > 100 µM
- growth at 1 µM (OVCAR-4 [3]): 77%
- growth at 1 µM (786-0): 82%
- growth at 0.01 µM (SNB-75): 82%
- growth at 0.01 µM (SNB-19): 98%
- growth at 0.1 µM (CCRF-CEM): 97%
- growth at 100 µM (LOX IMVI): -83%
- GI50 (A498 [4]): 1.31 µM
- TGI (A498 [4]): 7.71 µM
- CC50 (A498 [4]): > 100 µM
- growth at 0.1 µM (NCI-H522): 97%
- GI50 (NCI-H322M): 8.65 µM
- TGI (NCI-H322M): > 100 µM
- CC50 (NCI-H322M): > 100 µM
- growth at 1 µM (SK-MEL-28 [5]): 70%
- growth at 1 µM (SF-268): 92%
- growth at 0.01 µM (OVCAR-3): 104%
- growth at 1 µM (MDA-MB-231 [6]): 89%
- growth at 100 µM (SN12C): 12%
- growth at 0.01 µM (OVCAR-5): 90%
- GI50 (HOP-92): 0.877 µM
- LC50 (concentration killing 50% of the starting cells) (HOP-92): > 100 µM
- TGI (HOP-92): 42.6 µM
- growth at 100 µM (SR): -16%
- growth at 0.1 µM (KM12): 103%
- GI50 (SK-MEL-28 [7]): 6.97 µM
- LC50 (SK-MEL-28 [7]): > 100 µM
- TGI (SK-MEL-28 [7]): 40.4 µM
- growth at 0.1 µM (K562): 105%
- growth at 0.01 µM (MDA-MB-231 [8]): 100%
- growth at 100 µM (HCC 2998): -21%
- growth at 100 µM (IGROV-1): 5%
- growth at 100 µM (HT-29 [9]): -26%
- growth at 1 µM (A498 [10]): 58%
- GI50 (SK-OV-3): 5.35 µM
- TGI (SK-OV-3): > 100 µM
- CC50 (SK-OV-3): > 100 µM
- growth at 1 µM (SW-620): 76%
- growth at 0.01 µM (M14): 91%
- growth at 100 µM (OVCAR-8): 14%
- growth at 1 µM (HT-29 [11]): 90%
- growth at 100 µM (DU-145): -5%
- growth at 1 µM (SF-295): 66%

Reference: ChEMBL document CHEMBL4715736, “Identification of anticancer agents based on the thieno[2,3-b]pyridine and 1H-pyrazole molecular scaffolds” (2016)
